The target of data set [1] is T1, 3-phosphoinositide-dependent protein kinase 1 (Homo sapiens) (UniProt O15530).
T1 sequence (whole entry): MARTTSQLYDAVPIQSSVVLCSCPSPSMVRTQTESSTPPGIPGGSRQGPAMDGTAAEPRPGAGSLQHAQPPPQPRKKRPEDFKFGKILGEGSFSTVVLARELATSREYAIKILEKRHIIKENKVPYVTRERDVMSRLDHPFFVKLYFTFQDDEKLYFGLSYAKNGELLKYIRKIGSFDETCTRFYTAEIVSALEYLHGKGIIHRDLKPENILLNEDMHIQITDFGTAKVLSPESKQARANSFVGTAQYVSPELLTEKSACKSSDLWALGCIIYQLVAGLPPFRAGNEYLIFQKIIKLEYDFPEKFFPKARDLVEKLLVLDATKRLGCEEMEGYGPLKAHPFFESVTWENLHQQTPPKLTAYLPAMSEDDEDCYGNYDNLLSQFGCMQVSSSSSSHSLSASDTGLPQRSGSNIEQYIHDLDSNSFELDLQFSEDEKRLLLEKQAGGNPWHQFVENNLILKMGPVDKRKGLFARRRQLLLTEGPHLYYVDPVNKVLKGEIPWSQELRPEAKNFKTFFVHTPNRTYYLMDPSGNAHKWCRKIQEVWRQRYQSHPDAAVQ
Nature of the data set: Inhibition of PDK2 in human MDA-MB-231 cells assessed as Akt Thr-308 dephosphorylation by Western blot analysis. The format is functional, cell-based. In a few lines: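 Cells exposed 24 h in 5% FBS medium, final DMSO 0.1%; lysed in 1% SDS/10 mM EDTA/50 mM Tris pH 8.1, equal protein on SDS-PAGE, nitrocellulose, primary antibody 1:1000 at 4°C for 2 h, HRP secondary 1:5000, ECL detection; blots representative of three independent experiments.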
(In western blotting, separated proteins are transferred to a membrane and probed.)

Data set [2] deals with T2, Scaffold protein ILK (Homo sapiens) (UniProt Q13418).
T2 sequence (whole entry): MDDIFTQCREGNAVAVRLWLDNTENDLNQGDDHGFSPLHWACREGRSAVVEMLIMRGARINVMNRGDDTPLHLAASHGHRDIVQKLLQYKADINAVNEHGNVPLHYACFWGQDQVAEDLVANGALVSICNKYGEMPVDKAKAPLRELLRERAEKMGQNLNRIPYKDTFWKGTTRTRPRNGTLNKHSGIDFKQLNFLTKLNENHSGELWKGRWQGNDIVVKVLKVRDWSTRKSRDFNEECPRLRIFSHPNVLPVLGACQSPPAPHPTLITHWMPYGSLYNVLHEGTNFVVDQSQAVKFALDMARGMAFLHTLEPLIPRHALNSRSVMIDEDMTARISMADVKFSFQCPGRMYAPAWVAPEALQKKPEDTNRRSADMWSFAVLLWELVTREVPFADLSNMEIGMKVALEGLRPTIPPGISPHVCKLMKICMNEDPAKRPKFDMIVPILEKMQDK
Nature of the data set: Inhibition of ILK in human PC3 cells assessed as decrease in GSK3-beta phosphorylation by Western blot analysis. Format: cell-based. The following applies: PC-3. In a few lines: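 PC-3 and MDA-MB-231 cells exposed 24 h in 5% FBS medium across a concentration series. Phospho-GSK3β (Ser9) and phospho-MLC (Thr18/Ser19) detected by immunoblot: SDS lysis, primary 1:1000 at 4°C for 2 h, HRP secondary, ECL. Representative of three experiments.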

The next data set concerns Mus musculus. Nature of the data set: Decrease in phosphorylation of MLC in human PC3 cells xenografted nude mouse tumor lysate at 25 mg/kg, po administered for 35 days by Western blot analysis. The format is functional, organism-based. Details: dose 25 mg/kg. The following applies: Neoplasm, PC-3. The gist of the method:
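Male NCr athymic nude mice, 5–7 weeks, with s.c. PC-3 xenografts (0.5 × 10^6 cells in 50% Matrigel), dosed by oral gavage once daily for 35 days. Vehicle 0.5% methylcellulose, 0.1% Tween 80 in water, 10 μL/g. Tumors snap-frozen at sacrifice; three tumors per group immunoblotted.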

Data set [3] has as its system SK-BR-3. Kind of data set: Reduction in EGFR concentration in human SKBR3 cells after 24 hrs by Western blot analysis. The format is functional, cell-based. The gist of the method: (§1)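 PC-3 versus stable PC-3/CA-ILK, or SKBR3 versus transient SKBR3/CA-ILK (electroporation, used 48 h after), treated 24 h in 5% FBS medium; immunoblotting with ECL; representative of three experiments.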

Data set [4] concerns the target Proto-oncogene tyrosine-protein kinase ROS (Homo sapiens) (UniProt P08922). Kind of data set: Inhibition of Ros at 5 uM assessed as remaining activity.
The test system of data set [5] is SK-BR-3. Kind of data set: Reduction in YB-1 concentration in human SKBR3 cells expressing constitutively active ILK after 24 hrs by Western blot analysis. Format: functional, cell-based. In a few lines: as §1
Data set [6] relates to PC-3. Nature of the data set: Reduction in HER2 mRNA expression in human PC3 cells expressing constitutively active ILK after 24 hrs by RT-PCR analysis. The format is functional, cell-based. In a few lines: (§2)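 PC-3, PC-3/CA-ILK, SKBR3 and SKBR3/CA-ILK cells treated 24 h in 5% FBS medium; total RNA from 1 × 10^6 cells by Trizol, 1 μg reverse-transcribed, then PCR with gene-specific primers and β-actin reference.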

Another data set concerns PrEC. Nature of the data set: Antiproliferative activity against human PrEC cells at 1 to 5 uM by MTT assay. Format: cell-based. The gist of the method:
(§3)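 Cancer lines seeded 5000/well and nonmalignant PrEC/MEC 8000/well in 10% FBS, 24 h before treatment. Compound exposure 24 h in 5% FBS medium, 0.1% final DMSO. MTT (0.25 mg/mL) for 1 h at 37°C, dye solubilized in DMSO, absorbance read at 570 nm. Mean ± SD, n = 6.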
For orientation: Tetrazolium assays rely on reduction of a dye to a coloured formazan, in cell work by metabolically active cells.

A further data set concerns HMEC. Nature of the data set: Antiproliferative activity against human HMEC cells at 1 to 5 uM by MTT assay. The format is cell-based. In a few lines: as §3
In a further data set the test system is MDA-MB-468. Kind of data set: Antiproliferative activity against human MDA-MB-468 cells assessed as suppression of cell viability by MTT assay. Format: functional, cell-based. The gist of the method: as §3
The subject of data set [7] is SK-BR-3. Nature of the data set: Reduction in HER2 concentration in human SKBR3 cells expressing constitutively active ILK after 24 hrs by Western blot analysis. Format: functional, cell-based. The gist of the method:
as §1

In data set [8] the target is Receptor-type tyrosine-protein kinase FLT3 (Homo sapiens) (UniProt P36888). Kind of data set: Inhibition of Flt3 at 5 uM assessed as remaining activity. In a few lines: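 Panel of 20 recombinant kinases, profiled by a commercial vendor.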
Sequence of Receptor-type tyrosine-protein kinase FLT3 (Homo sapiens) (P36888 whole entry): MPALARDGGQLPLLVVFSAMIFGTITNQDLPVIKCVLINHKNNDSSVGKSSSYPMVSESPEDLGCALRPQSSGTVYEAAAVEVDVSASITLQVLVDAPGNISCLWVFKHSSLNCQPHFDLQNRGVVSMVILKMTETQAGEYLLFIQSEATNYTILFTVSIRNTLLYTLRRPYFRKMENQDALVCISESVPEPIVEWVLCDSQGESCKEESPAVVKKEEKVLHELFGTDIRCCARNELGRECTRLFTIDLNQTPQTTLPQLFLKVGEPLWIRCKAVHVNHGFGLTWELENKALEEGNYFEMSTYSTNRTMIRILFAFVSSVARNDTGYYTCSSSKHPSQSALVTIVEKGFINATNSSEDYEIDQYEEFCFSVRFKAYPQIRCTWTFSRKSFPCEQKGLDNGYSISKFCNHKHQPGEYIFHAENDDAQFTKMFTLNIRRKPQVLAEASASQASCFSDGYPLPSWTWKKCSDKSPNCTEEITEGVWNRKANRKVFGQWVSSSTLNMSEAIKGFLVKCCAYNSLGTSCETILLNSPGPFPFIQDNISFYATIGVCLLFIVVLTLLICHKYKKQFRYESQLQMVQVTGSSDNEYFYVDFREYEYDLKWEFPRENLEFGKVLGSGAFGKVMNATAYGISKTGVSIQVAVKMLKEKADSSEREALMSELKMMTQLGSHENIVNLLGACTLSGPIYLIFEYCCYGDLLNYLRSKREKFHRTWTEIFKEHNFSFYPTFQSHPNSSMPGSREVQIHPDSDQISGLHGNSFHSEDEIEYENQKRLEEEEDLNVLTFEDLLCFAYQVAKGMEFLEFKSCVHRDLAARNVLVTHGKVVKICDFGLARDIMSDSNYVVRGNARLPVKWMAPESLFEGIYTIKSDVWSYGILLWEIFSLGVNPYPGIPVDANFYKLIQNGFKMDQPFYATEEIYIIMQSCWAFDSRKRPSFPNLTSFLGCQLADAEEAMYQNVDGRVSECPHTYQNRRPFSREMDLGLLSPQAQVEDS
The subject of data set [9] is PC-3. Kind of data set: Reduction in EGFR concentration in human PC3 cells expressing constitutively active ILK after 24 hrs by Western blot analysis. The format is functional, cell-based. In a few lines: as §1
Data set [10] has as its target Focal adhesion kinase 1 (Homo sapiens) (UniProt Q05397). Kind of data set: Inhibition of FAK in human PC3 cells assessed as decrease in auto-phosphorylation at Tyr-397 by Western blot analysis. The following applies: PC-3. Format: cell-based. The gist of the method:
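PC-3 cells exposed to graded concentrations for 24 h in 5% FBS medium. Immunoblotting for phospho-Tyr397-FAK, ERK1/2, p38 and JNK. Lysis in 1% SDS buffer, primary antibody 1:1000 at 4°C for 2 h, ECL. Three independent experiments.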

In data set [11] the test system is PC-3. Kind of data set: Induction of apoptosis in human PC3 cells assessed as early apoptotic cells at 3 uM by annexin V/PI staining (reference value: 5.6%). The format is functional.
The test system of data set [12] is SK-BR-3. Nature of the data set: Reduction in EGFR mRNA expression in human SKBR3 cells expressing constitutively active ILK after 24 hrs by RT-PCR analysis. The format is functional, cell-based. In a few lines: as §2

pIC50: −log10 of the molar value. Active and inactive are the calls of the source. The rule behind the calls is not given here.

The values below come from ChEMBL document CHEMBL1828498, “Identification and characterization of a novel integrin-linked kinase inhibitor” (J Med Chem, 2011).

Sequence of Focal adhesion kinase 1 (Homo sapiens) (Q05397 2-1052 limits assumed): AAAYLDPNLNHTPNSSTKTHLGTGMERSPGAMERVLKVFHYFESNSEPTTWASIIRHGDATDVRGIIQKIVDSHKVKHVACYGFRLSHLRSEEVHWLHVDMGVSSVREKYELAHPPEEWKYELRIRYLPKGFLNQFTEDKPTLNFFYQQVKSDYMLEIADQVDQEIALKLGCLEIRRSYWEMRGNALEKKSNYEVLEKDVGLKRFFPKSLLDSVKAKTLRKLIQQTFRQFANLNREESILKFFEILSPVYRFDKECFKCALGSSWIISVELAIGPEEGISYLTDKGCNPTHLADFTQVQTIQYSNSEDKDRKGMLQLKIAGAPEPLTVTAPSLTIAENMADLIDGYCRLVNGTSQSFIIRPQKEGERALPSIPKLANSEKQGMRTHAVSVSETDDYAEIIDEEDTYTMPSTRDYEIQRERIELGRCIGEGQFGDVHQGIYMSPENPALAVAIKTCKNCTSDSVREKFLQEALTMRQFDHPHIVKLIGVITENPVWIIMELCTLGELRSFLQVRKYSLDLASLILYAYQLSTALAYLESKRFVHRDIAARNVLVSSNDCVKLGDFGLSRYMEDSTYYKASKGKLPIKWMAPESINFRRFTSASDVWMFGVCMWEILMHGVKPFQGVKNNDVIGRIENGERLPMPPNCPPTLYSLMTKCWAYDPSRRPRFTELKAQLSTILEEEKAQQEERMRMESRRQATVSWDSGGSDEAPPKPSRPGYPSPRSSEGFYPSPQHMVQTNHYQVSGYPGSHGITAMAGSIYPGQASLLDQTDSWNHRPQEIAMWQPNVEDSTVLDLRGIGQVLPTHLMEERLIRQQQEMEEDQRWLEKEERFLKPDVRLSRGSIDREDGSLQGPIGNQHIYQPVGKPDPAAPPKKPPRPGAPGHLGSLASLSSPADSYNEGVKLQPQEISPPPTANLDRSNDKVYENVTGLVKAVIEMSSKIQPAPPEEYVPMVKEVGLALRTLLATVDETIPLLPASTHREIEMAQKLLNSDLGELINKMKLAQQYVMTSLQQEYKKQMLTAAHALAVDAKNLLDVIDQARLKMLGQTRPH
Sequence of Proto-oncogene tyrosine-protein kinase ROS (Homo sapiens) (P08922 whole entry): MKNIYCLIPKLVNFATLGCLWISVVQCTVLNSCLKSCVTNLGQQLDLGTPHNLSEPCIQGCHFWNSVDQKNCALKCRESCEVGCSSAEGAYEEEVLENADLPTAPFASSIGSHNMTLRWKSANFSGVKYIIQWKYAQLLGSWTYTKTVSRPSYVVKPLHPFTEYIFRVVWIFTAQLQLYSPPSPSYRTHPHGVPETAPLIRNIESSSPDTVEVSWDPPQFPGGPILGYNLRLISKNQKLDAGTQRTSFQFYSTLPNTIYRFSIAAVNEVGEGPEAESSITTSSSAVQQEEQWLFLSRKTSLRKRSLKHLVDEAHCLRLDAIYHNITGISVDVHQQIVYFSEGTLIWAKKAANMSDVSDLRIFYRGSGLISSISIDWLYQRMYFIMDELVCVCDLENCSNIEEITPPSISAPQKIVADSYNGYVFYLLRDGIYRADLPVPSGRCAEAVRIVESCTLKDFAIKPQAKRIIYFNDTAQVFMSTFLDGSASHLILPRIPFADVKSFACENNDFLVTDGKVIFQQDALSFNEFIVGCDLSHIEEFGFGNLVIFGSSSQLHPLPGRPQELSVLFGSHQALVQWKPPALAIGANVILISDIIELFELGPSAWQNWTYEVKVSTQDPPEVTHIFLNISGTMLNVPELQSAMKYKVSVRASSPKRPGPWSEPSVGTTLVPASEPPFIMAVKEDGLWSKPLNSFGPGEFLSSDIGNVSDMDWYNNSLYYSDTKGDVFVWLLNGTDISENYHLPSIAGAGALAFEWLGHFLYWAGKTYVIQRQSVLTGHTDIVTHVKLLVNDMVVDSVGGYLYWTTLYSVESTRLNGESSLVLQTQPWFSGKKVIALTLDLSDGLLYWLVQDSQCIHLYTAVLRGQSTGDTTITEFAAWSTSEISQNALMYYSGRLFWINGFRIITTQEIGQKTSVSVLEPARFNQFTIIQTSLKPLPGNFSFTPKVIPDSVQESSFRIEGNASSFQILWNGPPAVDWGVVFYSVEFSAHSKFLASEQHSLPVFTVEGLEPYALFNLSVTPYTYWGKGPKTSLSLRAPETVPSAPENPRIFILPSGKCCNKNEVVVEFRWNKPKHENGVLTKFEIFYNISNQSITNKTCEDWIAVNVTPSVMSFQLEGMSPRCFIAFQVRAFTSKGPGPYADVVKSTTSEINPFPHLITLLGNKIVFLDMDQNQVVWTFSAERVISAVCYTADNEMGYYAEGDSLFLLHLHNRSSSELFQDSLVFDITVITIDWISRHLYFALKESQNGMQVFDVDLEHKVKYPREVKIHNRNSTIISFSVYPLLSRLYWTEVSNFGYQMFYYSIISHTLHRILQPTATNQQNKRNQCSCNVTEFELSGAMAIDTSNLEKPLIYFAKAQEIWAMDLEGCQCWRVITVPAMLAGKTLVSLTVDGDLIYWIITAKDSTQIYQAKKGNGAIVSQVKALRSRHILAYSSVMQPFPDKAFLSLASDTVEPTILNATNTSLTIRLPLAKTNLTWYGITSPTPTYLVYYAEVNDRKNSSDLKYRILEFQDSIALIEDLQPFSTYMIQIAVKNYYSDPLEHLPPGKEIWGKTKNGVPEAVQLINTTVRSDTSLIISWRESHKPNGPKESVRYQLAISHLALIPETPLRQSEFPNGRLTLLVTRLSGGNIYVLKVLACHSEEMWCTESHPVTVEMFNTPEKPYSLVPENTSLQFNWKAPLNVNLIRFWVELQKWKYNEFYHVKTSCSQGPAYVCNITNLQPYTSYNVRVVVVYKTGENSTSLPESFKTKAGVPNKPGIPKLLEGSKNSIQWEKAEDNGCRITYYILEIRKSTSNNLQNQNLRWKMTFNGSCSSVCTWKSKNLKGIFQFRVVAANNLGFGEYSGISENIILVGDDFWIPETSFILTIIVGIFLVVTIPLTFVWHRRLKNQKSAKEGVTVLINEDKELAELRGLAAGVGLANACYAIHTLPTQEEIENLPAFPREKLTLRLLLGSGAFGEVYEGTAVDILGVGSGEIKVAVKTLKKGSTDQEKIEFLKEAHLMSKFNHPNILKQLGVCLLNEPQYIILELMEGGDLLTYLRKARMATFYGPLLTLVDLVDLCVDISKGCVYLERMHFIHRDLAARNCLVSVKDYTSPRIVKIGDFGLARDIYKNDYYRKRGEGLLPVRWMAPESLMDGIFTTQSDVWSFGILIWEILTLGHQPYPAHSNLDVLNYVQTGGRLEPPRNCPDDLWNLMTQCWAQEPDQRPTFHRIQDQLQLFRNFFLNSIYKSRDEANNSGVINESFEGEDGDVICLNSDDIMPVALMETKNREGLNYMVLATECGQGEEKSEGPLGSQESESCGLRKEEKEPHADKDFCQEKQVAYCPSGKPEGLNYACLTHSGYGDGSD

For the molecule `CNC(=O)CCc1cc(-c2ccc(-c3ccc(C(F)(F)F)cc3)cc2)n(-c2ccc(N3CCNCC3)cc2)n1`, the inhibition entry in data set [1] and in [10] was “inactive” throughout. Also, the inhibition result in data set [2] was “Active”. Besides, the outcome in the data set on Mus musculus was Active. In addition, the Activity entry in the data set with SK-BR-3 [3] is “Dose-dependent effect”; in data set [4], 103%; in [8], 66%; in the data set with PC-3 [11] it was 12.1%. Moreover, the result in the data set with SK-BR-3 [5], in the data set on PC-3 [6], in the data set with SK-BR-3 [7], in the data set with PC-3 [9] and in the data set on SK-BR-3 [12] was inactive. The “inhibition (INH)” value in the data set with PrEC and in the data set on HMEC was “Not Active” throughout. In the data set with MDA-MB-468, the pIC50 was 5.82.

In general, pIC50 refers to the negative decadic logarithm of the IC50, by convention in mol/L.
